Source: PubChem BioAssay (several laboratories)
CYP2C19 inhib – blocks human cytochrome P450 2C19. P33261. CYP2C19 Supersomes, luciferin-H EGE luminescence, 30 min. inhibition, % at 5 µM. hit rate 21% among 96,000. AID 778;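 active means CYP2C19 inhibition above a set limit at 5 µM in the primary screen, cut at about 50% in these data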
Target sequence (P33261 whole entry, looked up): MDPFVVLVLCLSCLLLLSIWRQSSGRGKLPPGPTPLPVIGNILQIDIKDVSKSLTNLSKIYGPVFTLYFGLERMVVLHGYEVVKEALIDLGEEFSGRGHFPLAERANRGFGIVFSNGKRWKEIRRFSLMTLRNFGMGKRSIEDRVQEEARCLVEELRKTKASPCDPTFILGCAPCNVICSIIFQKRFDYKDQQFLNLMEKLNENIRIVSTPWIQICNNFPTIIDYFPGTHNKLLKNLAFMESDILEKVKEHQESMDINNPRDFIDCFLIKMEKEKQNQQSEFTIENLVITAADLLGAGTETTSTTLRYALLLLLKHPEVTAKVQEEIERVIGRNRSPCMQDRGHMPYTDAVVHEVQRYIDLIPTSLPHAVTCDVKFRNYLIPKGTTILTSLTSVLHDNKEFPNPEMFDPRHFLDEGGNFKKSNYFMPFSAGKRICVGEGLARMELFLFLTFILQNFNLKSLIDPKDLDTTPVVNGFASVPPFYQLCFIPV
CYP2C19 activ – increases human CYP2C19 enzyme activity; recombinant CYP2C19, luciferin-H EGE luminescence; active compounds read high; 0 = fully inhibited enzyme, 1 = untreated enzyme; 96,000 tested, under 10 active; activation factor at 5 µM; AID 1025;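 active means activation factor of at least 2 at 5 µM in the primary screen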
Cav3 T inh – inhibitors of human Cav3.2 T-type calcium channel; O95180; hit rate 4% among 100,000; Cav3.2-expressing cells, Fluo-4 calcium fluorescence FDSS; active compounds read low; B-score at 10 µM;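 active means single-dose well whose peak fluorescence ratio is a statistical outlier from its plate by either plate-standardised score or position-corrected B-score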
Rev-RRE block – inhibitors of HIV-1 Rev-RRE RNA interaction; P05866; hit rate 0.79% among 97,000; Rev peptide-RRE RNA binding, FRET; AID 704; inhibition, % at 8 µM;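 active means inhibition above the screen-wide mean plus 3 SD, cut at about 35% in these data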
Target sequence (P05866 whole entry, looked up): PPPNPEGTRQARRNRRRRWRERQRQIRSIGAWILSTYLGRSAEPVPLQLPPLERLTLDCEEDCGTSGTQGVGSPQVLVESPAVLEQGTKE
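System: Cy5-labelled duplex RRE RNA binding fluorescein-labelled HIV Rev peptide; Signal: fluorescein-to-Cy5 FRET, 480 nm excitation; Also added: labelled Rev peptide; Compound: one concentration, 8 µM nominal; Buffer or medium: HEPES pH 7.5 salt buffer with EDTA; Read-out: % inhibition of FRET ratio versus controls; Schedule: 5 min preincubation and 15 min binding, 25 °C.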
CYP2C9 inh – blocks human cytochrome P450 2C9; CYP2C9 Supersomes, luciferin-H conversion, luminescence; inhibition, % at 5 µM; hit rate 20% among 96,000; AID 777;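 active means blocking of liver enzyme CYP2C9 beyond about 50% at 5 µM, limit read from the data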
CYP2C9 act – CYP2C9 (human) activation; recombinant CYP2C9, luciferin-H conversion, luminescence; active compounds read high; factor 1 = untreated enzyme, 0 = blocked; P11712; activation factor at 5 µM; hit rate 1.4% among 96,000; AID 1024;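 active means activation factor of 2 or more for CYP2C9 at a 5 µM dose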
Each line names hits and unclear results; the compound was inactive in the other large screens; [ ] = remark or other dose. The list is not random: actives were taken first. Their share in the collection is about 27%.

N#Cc1nc(-c2ccccc2F)oc1NCc1ccccc1	CYP2C9 inh 66 (no result: Cav3 T inh)
CC1CCCCN1CCNC(=O)CN1C(=O)COc2ccccc21 (configuration not stated)	none
NNC(=O)c1cccc(COc2ccccc2Br)c1	CYP2C19 inhib 98.0, CYP2C9 inh 77.6 (no result: Cav3 T inh)
Clc1ccc(Oc2nc(N3CCOCC3)nc(N3CCOCC3)n2)cc1	none
Cc1ccc(S(=O)(=O)N2CCC(=O)N(C(COCc3cccc(C(F)(F)F)c3)C(C)C)CC2)cc1 (configuration not stated)	none (no result: CYP2C19 inhib, CYP2C19 activ, Rev-RRE block, CYP2C9 inh, CYP2C9 act)
CCCCC1=CC2=C(c3ccco3)C(=O)C(C)(OC(=O)c3ccc(OC)cc3)C(=O)C2=CN1CC(C)C (configuration not stated)	none (no result: CYP2C19 inhib, CYP2C19 activ, Rev-RRE block, CYP2C9 inh, CYP2C9 act)
Cc1ccc(C23OC(=O)C(C)(C)C2OC(=O)C3(C)C)cc1 (configuration not stated)	none
Cc1ccc(/C=N/NC(=S)NC(C)C)o1	CYP2C19 inhib 51
C#Cc1ccc([C@@H]2C=C(C(=O)O)O[C@H](OCC)[C@H]2CCCO)cc1	none (no result: CYP2C19 inhib, CYP2C19 activ, Rev-RRE block, CYP2C9 inh, CYP2C9 act)
CCOC(=O)C1=C(CS(=O)(=O)c2ccccc2)NC(=O)NC1c1ccccc1 (configuration not stated)	none
O=C1c2ccccc2C(O)N1c1ccc(Cl)cc1 (configuration not stated)	none
Cn1c(SCC2CCCO2)nnc1-c1ccncc1 (configuration not stated)	CYP2C19 inhib 66
CCCCCOc1ccc(CSc2ncn[nH]2)cc1	none (no result: CYP2C19 inhib, CYP2C19 activ, CYP2C9 inh, CYP2C9 act)
O=c1oc2ccccc2n1CSc1nc2ccccc2s1	CYP2C19 inhib 99.8, Cav3 T inh -4.09, CYP2C9 inh 83.9
CC(=O)NC(CCS(C)(=O)=O)C(=O)Nc1cccc(C(C)=O)c1 (configuration not stated)	none
CCN(CC)S(=O)(=O)c1cccc(-c2nnc(SCc3ncc(-c4ccccc4)o3)n2C)c1	CYP2C9 inh 50.6
c1ccc(SCc2nc3ccccc3[nH]2)nc1	CYP2C19 inhib 90
COC(=O)c1[nH]c2cc(OC)ccc2c1NC(=O)CCN1CCSCC1	none
O=S(=O)(NCCc1ccccn1)c1cccs1	none
Cc1ccc(S(=O)(=O)N(c2cccc(C(F)(F)F)c2)C2C=CS(=O)(=O)C2)cc1 (configuration not stated)	none (no result: Rev-RRE block)
CCC(Oc1ccccc1)C(=O)Nc1nnc(C)s1 (configuration not stated)	CYP2C9 inh 63
COc1ccc(OC)c(NC(=O)CSc2nnc(-c3ccco3)n2-c2ccc(C(=O)O)cc2)c1	none
O=C(c1ccco1)N1CCN(c2nc(C3CC3)nc3sc4c(c23)CCCC4)CC1	CYP2C9 inh 70.1
COc1cccc(NC(=O)Cn2c(=O)c3c(ncn3Cc3ccccc3)n(Cc3ccccc3)c2=O)c1	none
COc1ccccc1OCCCc1c(C)n[nH]c1C	CYP2C19 inhib 67
CCOC(=O)c1c(-c2cccs2)csc1NC(=O)CSc1ncn[nH]1	CYP2C19 inhib 86.1, Cav3 T inh -4.69, CYP2C9 inh 94.7
O[C@@H]([C@H](O)[C@H](O)CBr)[C@H](O)CBr	none (no result: CYP2C19 inhib, CYP2C19 activ, Rev-RRE block, CYP2C9 inh, CYP2C9 act)
COc1c(C)cc(S(=O)(=O)NC2CC(C)(C)NC(C)(C)C2)c(C)c1C	none (no result: CYP2C19 inhib, CYP2C19 activ, CYP2C9 inh, CYP2C9 act)
Cc1ccccc1CN1C(=O)C(O)(CC(=O)c2ccncc2)c2ccccc21 (configuration not stated)	CYP2C19 inhib 90
CN(C)c1ccc(/C=N/N=C2/NC(=O)/C(=C/c3ccc([N+](=O)[O-])cc3)S2)cc1	none (no result: Cav3 T inh)
O=C(CN1C(=O)NC2(CCCCCC2)C1=O)Nc1ccc(S(=O)(=O)N2CCOCC2)cc1	none
COc1ccc(-c2csc(C)n2)cc1	none (no result: CYP2C19 inhib, CYP2C19 activ, CYP2C9 inh, CYP2C9 act)
COc1ccc(N2CCN(CCNC(=O)c3ccc(NC(=O)C4CCCO4)cc3)CC2)cc1 (configuration not stated)	none (no result: Rev-RRE block)
CCC1(CC)C(=O)N(C)C(=O)NC1=Nc1ccc(OC)cc1	none
Cc1cccc(OCCCOc2cccc3cccnc23)c1C	CYP2C19 inhib 56
c1ccc2c(c1)NC(CN1CCOCC1)CO2 (configuration not stated)	CYP2C19 inhib 53
COc1cc(C2C(C#N)=C(N)OC3=C2C(=O)CCC3)cc(OC)c1OC(=O)N1CCOCC1 (configuration not stated)	none (no result: Cav3 T inh)
COc1ccc2cc(CN(Cc3cccnc3)Cc3nnnn3Cc3ccccc3)c(=O)[nH]c2c1	CYP2C19 inhib 93, CYP2C9 inh 90
Cc1nc(SC(C(=O)c2ccccc2)c2ccccc2)n[nH]1 (configuration not stated)	CYP2C19 inhib 78
CCOC(=O)C1/C(=N\O)CC(C)(O)C(C(=O)OCC)C1c1ccc(OC)c(OC)c1 (configuration not stated)	none (no result: Rev-RRE block)
COc1ccc(-n2c(COc3ccc(Cl)cc3)nnc2SCc2ccc(C#N)cc2)cc1	Cav3 T inh -4.26
Cc1nc2ccccc2c(=O)n1/N=C/c1ccc(O)cc1	none
CCOC(=O)Cc1csc(NC(=O)COc2ccc(N(C)S(=O)(=O)c3ccc(C)cc3)cc2)n1	CYP2C19 inhib 92, Cav3 T inh -6.5, CYP2C9 inh 92
CCOC(=O)c1cc(C(C)(C)C)oc1CNC(=O)c1c(C)oc2c1CCCC2	Cav3 T inh -4.6 (no result: CYP2C19 inhib, CYP2C19 activ, CYP2C9 inh, CYP2C9 act)
O=C(c1sc2ccccc2c1Cl)N(Cc1ccco1)C1CCS(=O)(=O)C1 (configuration not stated)	CYP2C19 inhib 71, CYP2C9 inh 70
c1ccc2c(c1)oc1c(Nc3ccc4c(c3)OCO4)ncnc12	CYP2C19 inhib 54
Cc1cc2ccccc2n1CCNC(=O)C1CCCC1	CYP2C19 inhib 93.9, CYP2C9 inh 51.5 (no result: Cav3 T inh)
O=C(O)CSc1nc(-c2ccccc2)nc2c1oc1ccccc12	CYP2C9 inh 91
O=C(OCc1ccc(F)cc1)c1ccc2c(c1)-c1ccccc1C2=O	none
COC(=O)C(C)Sc1nc(-c2ccc(OC)cc2)nc2c1c(=O)n(C)c(=O)n2C (configuration not stated)	none (no result: CYP2C19 inhib, CYP2C19 activ, Cav3 T inh, CYP2C9 inh, CYP2C9 act)
COc1ccc(N/C(N)=N/c2nc(CSc3ccc(C)cc3)cc(=O)[nH]2)cc1	none
N#Cc1c(N2CCN(C(=O)c3ccccc3Cl)CC2)nc(-c2ccccc2)c2c1CCCC2	CYP2C19 inhib 50, CYP2C9 inh 64 (no result: Cav3 T inh)
CC(=O)c1c(C)[nH]c(C(=O)Nc2ccc(C)cn2)c1C	none
N#Cc1c(NC(=O)CSc2nnc(-c3ccco3)n2-c2ccccc2)sc2c1CCC2	none
COC(=O)C1=C(C)NC(=O)/C1=C\c1ccco1	none
CCOC(=O)Cc1csc(NC(=O)COc2ccc3ccccc3c2)n1	CYP2C19 inhib 53, Cav3 T inh -10
Cc1cccc2cc(C#N)c(N3CCN(C)CC3)nc12	none (no result: Cav3 T inh)
N#Cc1c(N2CCN(C(=O)c3ccco3)CC2)nc(-c2ccccc2)c2c1CCCC2	CYP2C19 inhib 88, CYP2C9 inh 86
O=C(OCCOc1ccccc1Cl)c1ccc(-n2cnnn2)cc1	none
CC(C(=O)N1c2ccccc2CCc2ccccc21)n1nnc(-c2ccc(N(C)C)cc2)n1 (configuration not stated)	Cav3 T inh -5.46 (no result: CYP2C19 inhib, CYP2C19 activ, CYP2C9 inh, CYP2C9 act)
CC1(c2cnc(Nc3ccccc3)s2)CCC(=O)O1 (configuration not stated)	CYP2C9 act 2.1
COC(=O)C1=C(N)Oc2cc(C)n(CCc3ccccc3)c(=O)c2C1c1cccnc1 (configuration not stated)	CYP2C19 inhib 92, CYP2C9 inh 85
O=C(N1CCCC1)N1CCN(c2ncnc3c(-c4ccc(Cl)cc4)nsc23)CC1	none (no result: Cav3 T inh, Rev-RRE block)
